The test system of experiment [1] is Tyrosine-protein kinase ABL1 (Homo sapiens), P00519 [F317L]. Put plainly: Binding affinity to human phosphorylated ABL1 F317L mutant (S229 to K512 residues) expressed in mammalian expression system assessed as residual binding level at 1 uM by Kinomescan method relative to control. In outline: (§1)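 KinomeScan active site-directed competition binding panel (468 kinases), compound tested at 1 μM. Result expressed as remaining kinase signal versus DMSO control (percent of control).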

The target of experiment [2] is Mitotic checkpoint serine/threonine-protein kinase BUB1 (Homo sapiens) (UniProt O43683). Nature of the experiment: Binding affinity to wild-type human partial length BUB1 (Q724 to K1085 residues) expressed in mammalian expression system assessed as residual binding level at 1 uM by Kinomescan method relative to control. In outline: (§2)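 KinomeScan, an active site-directed competition binding panel of 468 kinases. The test compound was at 1 μM. The readout is remaining kinase binding as a percentage of the DMSO control. Scores above 35% were treated as weak binding and not listed.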

In experiment [3] the target is Cyclin-dependent kinase 7 (Homo sapiens) (UniProt P50613). Nature of the experiment: Binding affinity to wild-type human full length CDK7 (M1 to L344 residues) expressed in mammalian expression system assessed as residual binding level at 1 uM by Kinomescan method relative to control. In outline: (§3)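 Active-site-directed KinomeScan competition binding panel covering 468 kinases, compound tested at 1 μM. Each readout is the kinase signal remaining with compound, expressed as a percentage of the DMSO control. […]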
Sequence of Cyclin-dependent kinase 7 (Homo sapiens) (P50613 whole entry, the tested form may be a part): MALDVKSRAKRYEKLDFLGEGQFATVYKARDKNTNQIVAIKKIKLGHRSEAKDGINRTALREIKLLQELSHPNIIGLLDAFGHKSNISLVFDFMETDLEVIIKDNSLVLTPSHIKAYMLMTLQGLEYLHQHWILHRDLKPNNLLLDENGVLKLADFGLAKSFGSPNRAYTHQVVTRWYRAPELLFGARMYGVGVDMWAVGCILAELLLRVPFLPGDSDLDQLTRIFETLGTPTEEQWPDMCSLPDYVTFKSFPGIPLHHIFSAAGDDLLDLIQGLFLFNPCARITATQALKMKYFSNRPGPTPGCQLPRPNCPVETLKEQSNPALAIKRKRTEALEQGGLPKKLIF

Experiment [4] addresses Cyclin-dependent kinase-like 3 (Homo sapiens) (UniProt Q8IVW4). Put plainly: Binding affinity to wild-type human partial length CDKL3 (M1 to D327 residues) expressed in bacterial expression system assessed as residual binding level at 1 uM by Kinomescan method relative to control.
The target of experiment [5] is Epithelial discoidin domain-containing receptor 1 (Homo sapiens) (UniProt Q08345). Nature of the experiment: Binding affinity to wild-type human partial length DDR1 (R565 to V876 residues) expressed in bacterial expression system assessed as residual binding level at 1 uM by Kinomescan method relative to control. A digest of the protocol:
(§4)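 Active-site-directed competition binding panel of 468 kinases (KinomeScan), compound at 1 μM. The read-out is kinase remaining bound, given as a percentage of the DMSO control. […]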

The subject of experiment [6] is Epidermal growth factor receptor (Homo sapiens), P00533 [L861Q]. Put plainly: Binding affinity to human partial length EGFR L861Q mutant (R669 to V1011 residues) expressed in bacterial expression system assessed as residual binding level at 1 uM by Kinomescan method relative to control. In outline: as §1
The target in experiment [7] is Serine/threonine-protein kinase/endoribonuclease IRE1 (Homo sapiens) (UniProt O75460). Nature of the experiment: Binding affinity to wild-type human partial length ERN1 (S551 to E852 residues) expressed in mammalian expression system assessed as residual binding level at 1 uM by Kinomescan method relative to control. A digest of the protocol:
as §4

For experiment [8], the target named is Fibroblast growth factor receptor 1 (Homo sapiens, UniProt P11362). Put plainly: Binding affinity to wild-type human partial length FGFR1 (P357 to V669 residues) expressed in bacterial expression system assessed as residual binding level at 1 uM by Kinomescan method relative to control.
Sequence of Fibroblast growth factor receptor 1 (P11362 22-822 limits assumed): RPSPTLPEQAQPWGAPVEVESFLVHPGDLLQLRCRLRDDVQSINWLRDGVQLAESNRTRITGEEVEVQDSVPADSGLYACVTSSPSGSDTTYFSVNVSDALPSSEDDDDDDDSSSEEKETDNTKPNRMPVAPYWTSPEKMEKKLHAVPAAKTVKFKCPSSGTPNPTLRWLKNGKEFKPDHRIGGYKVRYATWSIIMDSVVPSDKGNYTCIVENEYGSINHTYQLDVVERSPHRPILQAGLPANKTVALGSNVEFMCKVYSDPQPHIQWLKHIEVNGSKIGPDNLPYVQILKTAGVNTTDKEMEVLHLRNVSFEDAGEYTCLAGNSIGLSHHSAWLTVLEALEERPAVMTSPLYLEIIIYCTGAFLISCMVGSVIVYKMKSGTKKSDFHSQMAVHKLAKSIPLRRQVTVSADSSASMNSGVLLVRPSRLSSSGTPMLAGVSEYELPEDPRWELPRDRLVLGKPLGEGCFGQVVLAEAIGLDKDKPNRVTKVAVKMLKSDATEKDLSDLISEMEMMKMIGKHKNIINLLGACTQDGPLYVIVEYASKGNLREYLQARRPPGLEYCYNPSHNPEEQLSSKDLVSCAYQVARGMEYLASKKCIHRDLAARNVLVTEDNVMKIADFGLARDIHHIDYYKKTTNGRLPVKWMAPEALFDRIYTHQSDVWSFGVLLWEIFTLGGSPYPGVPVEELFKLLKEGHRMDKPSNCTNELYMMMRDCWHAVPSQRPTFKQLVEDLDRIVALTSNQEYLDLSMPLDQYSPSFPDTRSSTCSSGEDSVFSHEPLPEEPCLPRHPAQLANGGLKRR
Experiment [9] concerns the target Vascular endothelial growth factor receptor 3 (Homo sapiens) (UniProt P35916). Nature of the experiment: Binding affinity to wild-type human partial length FLT4 (E821 to E1196 residues) expressed in bacterial expression system assessed as residual binding level at 1 uM by Kinomescan method relative to control.
Experiment [10] concerns the target G protein-coupled receptor kinase 4 (Homo sapiens) (UniProt P32298). Nature of the experiment: Binding affinity to wild-type human full length GRK4 (M1 to C578 residues) expressed in bacterial expression system assessed as residual binding level at 1 uM by Kinomescan method relative to control. In outline:
as §3

Experiment [11] addresses Homeodomain-interacting protein kinase 3 (Homo sapiens) (UniProt Q9H422). Put plainly: Binding affinity to wild-type human partial length HIPK3 (M153 to N562 residues) expressed in mammalian expression system assessed as residual binding level at 1 uM by Kinomescan method relative to control. A digest of the protocol: as §4
Experiment [12] deals with Serine/threonine-protein kinase 10 (Homo sapiens) (UniProt O94804). Nature of the experiment: Binding affinity to wild-type human partial length LOK (E16 to V314 residues) expressed in bacterial expression system assessed as residual binding level at 1 uM by Kinomescan method relative to control. In outline:
as §4

The target of experiment [13] is Mitogen-activated protein kinase kinase kinase 4 (Homo sapiens) (UniProt Q9Y6R4). Nature of the experiment: Binding affinity to wild-type human partial length MAP3K4 (G1319 to E1608 residues) expressed in bacterial expression system assessed as residual binding level at 1 uM by Kinomescan method relative to control.
Experiment [14] addresses Serine/threonine-protein kinase 4 (Homo sapiens) (UniProt Q13043). Put plainly: Binding affinity to wild-type human full length MST1 (M1 to F487 residues) expressed in bacterial expression system assessed as residual binding level at 1 uM by Kinomescan method relative to control. In outline:
as §2

For experiment [15], the target named is Serine/threonine-protein kinase 38 (Homo sapiens) (UniProt Q15208). Put plainly: Binding affinity to wild-type human partial length NDR1 (N33 to E449 residues) expressed in mammalian expression system assessed as residual binding level at 1 uM by Kinomescan method relative to control. In outline:
as §4

For experiment [16], the target named is Phosphatidylinositol 4-kinase beta (Homo sapiens) (UniProt Q9UBF8). Put plainly: Binding affinity to wild-type human full length PIK4CB (M1 to M828 residues) expressed in mammalian expression system assessed as residual binding level at 1 uM by Kinomescan method relative to control. A digest of the protocol: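 Active-site-directed competition binding panel (KinomeScan) covering 468 kinases. Test agent was screened at 1 μM. The read-out is the remaining kinase signal expressed relative to a DMSO control. Scores above 35%, taken as weak binding, were not reported.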

For experiment [17], the target named is Serine/threonine-protein kinase N1 (Homo sapiens) (UniProt Q16512). Put plainly: Binding affinity to wild-type human partial length PKN1 (E598 to C948 residues) expressed in bacterial expression system assessed as residual binding level at 1 uM by Kinomescan method relative to control. A digest of the protocol:
as §4

The target of experiment [18] is Serine/threonine-protein kinase PLK4 (Homo sapiens) (UniProt O00444). Put plainly: Binding affinity to wild-type human partial length PLK4 (M1 to S273 residues) expressed in mammalian expression system assessed as residual binding level at 1 uM by Kinomescan method relative to control.
Experiment [19] concerns the target Interferon-induced, double-stranded RNA-activated protein kinase (Homo sapiens) (UniProt P19525). Nature of the experiment: Binding affinity to wild-type human partial length PRKR (F247 to C551 residues) expressed in bacterial expression system assessed as residual binding level at 1 uM by Kinomescan method relative to control.
Experiment [20] addresses TGF-beta receptor type-2 (Homo sapiens) (UniProt P37173). Put plainly: Binding affinity to wild-type human partial length TGFBR2 (I218 to K567 residues) expressed in bacterial expression system assessed as residual binding level at 1 uM by Kinomescan method relative to control.
The target of experiment [21] is Non-receptor tyrosine-protein kinase TYK2 (Homo sapiens) (UniProt P29597). Put plainly: Binding affinity to wild-type human partial length TYK2 JH1 catalytic domain (V877 to C1187 residues) expressed in mammalian expression system assessed as residual binding level at 1 uM by Kinomescan method relative to control.

Sequence of Interferon-induced, double-stranded RNA-activated protein kinase (Homo sapiens) (P19525 whole entry, the tested form may be a part): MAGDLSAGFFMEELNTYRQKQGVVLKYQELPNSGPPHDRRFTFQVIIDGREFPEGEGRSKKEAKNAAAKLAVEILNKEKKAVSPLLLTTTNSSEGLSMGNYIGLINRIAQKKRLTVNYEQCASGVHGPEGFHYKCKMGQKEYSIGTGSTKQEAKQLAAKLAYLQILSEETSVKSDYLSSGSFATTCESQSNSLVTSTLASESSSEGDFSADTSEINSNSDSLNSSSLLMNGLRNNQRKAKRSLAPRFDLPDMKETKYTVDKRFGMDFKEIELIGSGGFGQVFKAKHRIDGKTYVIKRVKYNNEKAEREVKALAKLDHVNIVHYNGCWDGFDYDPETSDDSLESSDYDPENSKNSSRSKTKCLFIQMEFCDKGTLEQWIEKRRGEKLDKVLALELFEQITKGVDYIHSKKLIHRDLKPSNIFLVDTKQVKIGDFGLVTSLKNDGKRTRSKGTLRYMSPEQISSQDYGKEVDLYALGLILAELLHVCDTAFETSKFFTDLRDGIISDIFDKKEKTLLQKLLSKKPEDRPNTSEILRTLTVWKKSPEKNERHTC
Sequence of Homeodomain-interacting protein kinase 3 (Homo sapiens) (Q9H422 whole entry, looked up, the tested form may be a part): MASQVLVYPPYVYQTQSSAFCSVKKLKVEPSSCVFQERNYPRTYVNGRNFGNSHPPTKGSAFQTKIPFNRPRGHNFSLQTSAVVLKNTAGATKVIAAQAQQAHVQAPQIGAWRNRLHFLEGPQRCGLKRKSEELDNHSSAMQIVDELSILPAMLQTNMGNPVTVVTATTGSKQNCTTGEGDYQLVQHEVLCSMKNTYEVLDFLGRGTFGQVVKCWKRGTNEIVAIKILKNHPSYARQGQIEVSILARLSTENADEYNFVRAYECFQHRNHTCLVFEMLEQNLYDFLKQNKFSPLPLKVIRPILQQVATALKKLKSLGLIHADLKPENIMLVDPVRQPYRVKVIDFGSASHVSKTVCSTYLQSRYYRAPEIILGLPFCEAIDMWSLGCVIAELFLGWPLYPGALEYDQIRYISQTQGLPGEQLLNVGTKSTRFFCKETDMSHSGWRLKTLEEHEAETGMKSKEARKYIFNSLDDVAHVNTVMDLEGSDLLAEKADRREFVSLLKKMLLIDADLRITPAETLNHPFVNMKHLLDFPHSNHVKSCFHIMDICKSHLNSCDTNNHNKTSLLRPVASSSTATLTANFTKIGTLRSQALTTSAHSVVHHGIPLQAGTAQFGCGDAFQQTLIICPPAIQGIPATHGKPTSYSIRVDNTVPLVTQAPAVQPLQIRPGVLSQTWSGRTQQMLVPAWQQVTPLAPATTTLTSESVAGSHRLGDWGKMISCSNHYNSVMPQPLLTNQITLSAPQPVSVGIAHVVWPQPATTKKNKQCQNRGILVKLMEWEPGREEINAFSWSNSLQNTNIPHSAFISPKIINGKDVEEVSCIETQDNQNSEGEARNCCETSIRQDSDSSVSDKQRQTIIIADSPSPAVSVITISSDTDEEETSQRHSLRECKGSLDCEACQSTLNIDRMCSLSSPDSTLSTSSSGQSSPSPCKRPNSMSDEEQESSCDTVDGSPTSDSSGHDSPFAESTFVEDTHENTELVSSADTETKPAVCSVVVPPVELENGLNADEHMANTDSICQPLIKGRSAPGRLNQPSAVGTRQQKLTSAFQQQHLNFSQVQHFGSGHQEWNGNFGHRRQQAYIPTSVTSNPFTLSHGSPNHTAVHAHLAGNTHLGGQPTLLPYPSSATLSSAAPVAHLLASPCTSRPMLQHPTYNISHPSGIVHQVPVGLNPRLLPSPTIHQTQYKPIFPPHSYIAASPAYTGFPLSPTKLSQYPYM
Sequence of Serine/threonine-protein kinase/endoribonuclease IRE1 (Homo sapiens) (O75460 19-977 limits assumed): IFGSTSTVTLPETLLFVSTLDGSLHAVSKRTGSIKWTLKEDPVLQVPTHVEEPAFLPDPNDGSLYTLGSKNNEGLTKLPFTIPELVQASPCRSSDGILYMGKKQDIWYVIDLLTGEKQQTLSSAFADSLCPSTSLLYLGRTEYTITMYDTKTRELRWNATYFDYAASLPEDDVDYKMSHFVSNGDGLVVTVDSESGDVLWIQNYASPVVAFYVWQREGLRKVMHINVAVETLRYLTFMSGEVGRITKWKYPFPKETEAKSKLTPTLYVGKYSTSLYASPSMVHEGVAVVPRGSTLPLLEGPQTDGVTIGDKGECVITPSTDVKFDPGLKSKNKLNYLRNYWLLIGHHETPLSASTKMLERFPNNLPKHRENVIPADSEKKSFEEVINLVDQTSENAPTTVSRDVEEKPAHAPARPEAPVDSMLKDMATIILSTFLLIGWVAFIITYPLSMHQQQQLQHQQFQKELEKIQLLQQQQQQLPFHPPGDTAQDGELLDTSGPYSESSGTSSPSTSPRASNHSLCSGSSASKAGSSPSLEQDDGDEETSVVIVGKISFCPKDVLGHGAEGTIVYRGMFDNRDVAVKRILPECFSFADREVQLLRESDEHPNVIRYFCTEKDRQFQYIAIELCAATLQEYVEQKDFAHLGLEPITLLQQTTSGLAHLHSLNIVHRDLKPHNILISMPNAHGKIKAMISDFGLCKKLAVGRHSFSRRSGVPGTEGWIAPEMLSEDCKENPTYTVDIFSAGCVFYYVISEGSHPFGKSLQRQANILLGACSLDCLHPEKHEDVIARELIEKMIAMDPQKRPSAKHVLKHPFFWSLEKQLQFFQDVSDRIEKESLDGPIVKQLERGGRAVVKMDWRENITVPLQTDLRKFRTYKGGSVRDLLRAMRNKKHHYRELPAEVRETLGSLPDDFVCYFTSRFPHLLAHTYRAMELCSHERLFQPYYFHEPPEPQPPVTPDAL
Sequence of Serine/threonine-protein kinase N1 (Homo sapiens) (Q16512 2-942 limits assumed): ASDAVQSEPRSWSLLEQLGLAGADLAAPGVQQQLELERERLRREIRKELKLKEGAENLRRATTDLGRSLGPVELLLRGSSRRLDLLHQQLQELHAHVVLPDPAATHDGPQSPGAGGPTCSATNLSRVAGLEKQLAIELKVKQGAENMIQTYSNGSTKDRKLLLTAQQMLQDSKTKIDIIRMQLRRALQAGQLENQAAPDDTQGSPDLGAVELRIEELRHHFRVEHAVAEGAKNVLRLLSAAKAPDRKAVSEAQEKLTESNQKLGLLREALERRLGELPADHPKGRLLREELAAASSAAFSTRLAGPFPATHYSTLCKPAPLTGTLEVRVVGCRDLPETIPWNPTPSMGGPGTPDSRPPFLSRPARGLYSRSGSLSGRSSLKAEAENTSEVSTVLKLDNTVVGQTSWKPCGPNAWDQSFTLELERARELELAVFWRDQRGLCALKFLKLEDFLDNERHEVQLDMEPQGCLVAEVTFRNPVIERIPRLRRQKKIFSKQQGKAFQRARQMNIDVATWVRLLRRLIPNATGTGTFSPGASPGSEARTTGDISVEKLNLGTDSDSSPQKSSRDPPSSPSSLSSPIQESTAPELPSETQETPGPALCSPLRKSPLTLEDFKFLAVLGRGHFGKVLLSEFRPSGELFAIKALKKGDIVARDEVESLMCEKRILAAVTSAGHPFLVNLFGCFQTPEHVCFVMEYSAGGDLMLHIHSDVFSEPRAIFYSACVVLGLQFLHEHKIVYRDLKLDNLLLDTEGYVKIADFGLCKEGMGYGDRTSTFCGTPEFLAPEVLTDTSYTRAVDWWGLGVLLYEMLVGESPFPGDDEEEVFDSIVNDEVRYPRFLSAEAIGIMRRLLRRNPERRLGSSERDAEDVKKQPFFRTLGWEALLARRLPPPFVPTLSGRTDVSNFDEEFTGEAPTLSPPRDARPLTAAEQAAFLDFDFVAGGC

As for `C=CC(=O)Nc1ccccc1Nc1nc(Nc2ccc(N3CCN(C)CC3)cc2)ncc1C(=O)Nc1c(C)cccc1Cl`, the Activity in experiment [1] was 1.3%; in experiment [2], 88%; in [3] it was 100%; in experiment [4] it was 100%; in experiment [5], 1.1%; in [6], 55%. The Activity in experiment [7] turned out to be 98%; in experiment [8], 100%; in experiment [9], 100%; in experiment [10], 100%; in experiment [11], 99%; in [12], 96%. The Activity in experiment [13] came to 65%; in experiment [14], 93%; in experiment [15], 90%; in [16], 91%; in experiment [17] it was 83%; in [18], 92%. Besides, the Activity in experiment [19], in experiment [20] and in [21] was 100% in each case.

The values above are taken from ChEMBL document CHEMBL4354843, “Structure-Based Design of a Potent and Selective Covalent Inhibitor for SRC Kinase That Targets a P-Loop Cysteine” (J Med Chem, 2020).
